The nature of test [1]: Binding affinity to A-A-C/T-T-G duplex DNA (unknown origin) assessed as change in melting temperature at 10 uM by UV-Vis spectrophotometric analysis (reference value: 52.1 +/- 0.1 degC).
A short description of test [2]: Photo-activated binding affinity to A-F-C/T-C-G duplex DNA (unknown origin) at 100 uM measured for 24 hrs by HPLC analysis. The method in brief:
(§1)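 Duplex at 10 µM (F = tetrahydrofuran AP analogue) with 100 µM ligand in 10 mM HEPES-NaOH pH 7.0, 5 mM DTT and 100 mM NaCl. Irradiated with UVA (4 W, 365 nm) at rt. Analysed by reversed-phase C18 HPLC at 50 °C with 254 nm detection, TEAA pH 7.0/MeCN gradient. Product peak identified by MALDI-TOF MS.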

The nature of test [3]: Induction of DNA cleavage in 5'-FAM-DNA1(U)/DNA2(A) duplex DNA (unknown origin) assessed as change in formation of DNA4 at 10 uM by fluorescence based PAGE analysis. The method in brief:
(§2)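 DNA1(U)/DNA2(X) was annealed 5 min at 70 °C and treated with uracil-DNA glycosylase (0.2 unit/µl, pH 7.4, 37 °C, 15 min) to form the AP site. The 100 nM duplex was re-annealed in 10 mM HEPES-NaOH pH 7.0 with 100 mM NaCl, then incubated with 10 µM ligand at 37 °C for 5–300 min. Reactions were quenched with urea/EDTA loading buffer on ice. Products were run on 12% denaturing PAGE (8 M urea), imaged by 5'-FAM fluorescence, and band ratios (%) quantified.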

Test [4] can be described thus: Binding affinity to A-T-C/T-A-G duplex DNA (unknown origin) assessed as change in melting temperature at 10 uM by UV-Vis spectrophotometric analysis (reference value: 52.0 +/- 0.1 degC).
Test [5] is described as follows: Binding affinity to A-F-C/T-G-G duplex DNA (unknown origin) assessed as change in melting temperature at 10 uM by UV-Vis spectrophotometric analysis (reference value: 34.4 +/- 0.2 degC).
Test [6] can be described thus: Binding affinity to A-F-A/T-C-T duplex DNA (unknown origin) assessed as change in melting temperature at 10 uM by UV-Vis spectrophotometric analysis (reference value: 29.9 +/- 0.3 degC).
Test [7] in a line: Induction of DNA cleavage in 5'-FAM-DNA1(U)/DNA2(A) duplex DNA (unknown origin) assessed as formation of delta elimination production DNA7 at 10 uM measured for 5 hrs by fluorescence based PAGE analysis. The method in brief: as §2
A short description of test [8]: Binding affinity to A-F-C/T-A-G duplex DNA (unknown origin) assessed as change in melting temperature at 10 uM by UV-Vis spectrophotometric analysis (reference value: 33.6 +/- 0.2 degC).
Test [9] can be described thus: Induction of DNA cleavage in 5'-FAM-DNA1(U)/DNA2(A) duplex DNA (unknown origin) assessed as formation of beta elimination production DNA4 at 10 uM measured for 5 hrs by fluorescence based PAGE analysis. The method in brief:
as §2

The nature of test [10]: Binding affinity to A-G-C/T-C-G duplex DNA (unknown origin) assessed as change in melting temperature at 10 uM by UV-Vis spectrophotometric analysis (reference value: 48.5 +/- 0.1 degC).
The nature of test [11]: Induction of DNA cleavage in 5'-FAM-DNA1(U)/DNA2(C) duplex DNA (unknown origin) assessed as formation DNA8 at 10 uM measured for 5 hrs by fluorescence based PAGE analysis. The method, boiled down:
as §2

The nature of test [12]: Induction of DNA cleavage in 5'-FAM-DNA1(U)/DNA2(C) duplex DNA (unknown origin) assessed as formation of delta elimination production DNA7 at 10 uM measured for 5 hrs by fluorescence based PAGE analysis. The method in brief: as §2
Test [13] in a line: Induction of DNA cleavage in 5'-FAM-DNA1(U)/DNA2(A) duplex DNA (unknown origin) assessed as formation DNA8 at 10 uM measured for 5 hrs by fluorescence based PAGE analysis. The method, boiled down: as §2
Test [14] can be described thus: Binding affinity to A-F-C/T-C-G duplex DNA (unknown origin) assessed as change in melting temperature at 10 uM by UV-Vis spectrophotometric analysis (reference value: 30.7 +/- 0.3 degC).
Test [15] in a line: Induction of DNA cleavage in 5'-FAM-DNA1(U)/DNA2(A) duplex DNA (unknown origin) assessed as formation of DNA8 at 10 uM by fluorescence based PAGE analysis. The method, boiled down: as §2
Test [16] is described as follows: Induction of DNA cleavage in 5'-FAM-DNA1(U)/DNA2(C) duplex DNA (unknown origin) assessed as formation of beta elimination production DNA4 at 10 uM measured for 5 hrs by fluorescence based PAGE analysis. The method, boiled down:
as §2

Test [17] can be described thus: Binding affinity to A-G-A/T-C-T duplex DNA (unknown origin) assessed as change in melting temperature at 10 uM by UV-Vis spectrophotometric analysis (reference value: 50.3 +/- 0.1 degC).
The nature of test [18]: Binding affinity to C-G-A/G-C-T duplex DNA (unknown origin) assessed as change in melting temperature at 10 uM by UV-Vis spectrophotometric analysis (reference value: 55.2 +/- 0.1 degC).
Test [19] can be described thus: Binding affinity to C-F-A/G-C-T duplex DNA (unknown origin) assessed as change in melting temperature at 10 uM by UV-Vis spectrophotometric analysis (reference value: 32.0 +/- 0.4 degC).
Test [20] in a line: Induction of DNA cleavage in 5'-FAM-DNA1(U)/DNA2(C) duplex DNA (unknown origin) assessed as formation of DNA8 at 10 uM by fluorescence based PAGE analysis. The method in brief: as §2
The nature of test [21]: Binding affinity to A-F-C/T-T-G duplex DNA (unknown origin) assessed as change in melting temperature at 10 uM by UV-Vis spectrophotometric analysis (reference value: 33.0 +/- 0.4 degC).
Test [22] can be described thus: Binding affinity to A-C-C/T-G-G duplex DNA (unknown origin) assessed as change in melting temperature at 10 uM by UV-Vis spectrophotometric analysis (reference value: 54.8 +/- 0.0 degC).
The nature of test [23]: Photo-activated binding affinity to C-F-A/G-C-T duplex DNA (unknown origin) at 100 uM measured for 24 hrs by HPLC analysis. The method, boiled down:
as §1

Test [24] can be described thus: Photo-activated binding affinity to A-F-C/T-G-G duplex DNA (unknown origin) at 100 uM measured for 24 hrs by HPLC analysis. The method in brief:
as §1

Test [25] in a line: Induction of DNA cleavage in 5'-FAM-DNA1(U)/DNA2(C) duplex DNA (unknown origin) assessed as formation of delta elimination production DNA7 at 10 uM by fluorescence based PAGE analysis. The method in brief: as §2
The nature of test [26]: Induction of DNA cleavage in 5'-FAM-DNA1(U)/DNA2(C) duplex DNA (unknown origin) assessed as formation of beta elimination production DNA4 at 10 uM measured for 30 min by fluorescence based PAGE analysis. The method, boiled down:
as §2

Test [27] is described as follows: Photo-activated binding affinity to A-F-A/T-C-T duplex DNA (unknown origin) at 100 uM measured for 24 hrs by HPLC analysis. The method in brief: as §1
A short description of test [28]: Photo-activated binding affinity to A-F-C/T-C-G duplex DNA (unknown origin) assessed as induction of photo reaction at 100 uM measured for 3 hrs by HPLC analysis. The method, boiled down: as §1
Test [29] is described as follows: Induction of DNA cleavage in 5'-FAM-DNA1(U)/DNA2(C) duplex DNA (unknown origin) assessed as increase in slower moving bands at 10 uM measured after 1 hr by fluorescence based PAGE analysis.
The nature of test [30]: Photo-activated binding affinity to A-F-C/T-T-G duplex DNA (unknown origin) at 100 uM measured for 24 hrs by HPLC analysis. The method in brief: as §1
Test [31] can be described thus: Photo-activated binding affinity to A-F-C/T-A-G duplex DNA (unknown origin) at 100 uM measured for 24 hrs by HPLC analysis. The method, boiled down: as §1

Activity calls are given as the source filed them. The calls are words filed in the database; no cut-off is given here.

`NCCCNCCCNCCCCCn1cnc2c(=S)[nH]c(N)nc21`: the ΔTm in [1] worked out at 0.7 °C; in [4] it was 0.6 °C; in test [5], 3.8 °C; in test [6], 3.3 °C; in [8] it was 2.8 °C; in test [10], 0.6 °C. In addition, the ΔTm came out at 4.2 °C in [14]; 0.6 °C in [17]; 0.9 °C in test [18]; 4.1 °C in test [19]; 3.1 °C in [21]; 1 °C in test [22]. Also, the result in [2], in test [3], in test [7], in [9], in [11] and in test [12] was Active. Further, the result in test [13], in test [15], in [16] and in [20] was Active.
Turning to `NCCCNCCCNCCCn1cnc2c(=S)[nH]c(N)nc21`, the outcome in test [23], in test [24], in test [27], in test [30] and in test [31] was inactive. The ΔTm in [1] is 0.2 °C; in test [4] it was 0.5 °C; in test [5], 1.6 °C; in test [6] it was 1.8 °C; in test [8], 2.3 °C; in test [10], 0.7 °C. In addition, the ΔTm in test [14] amounted to 5.4 °C; in [17], 0.7 °C; in test [18], 0.4 °C; in test [19] it was 3.5 °C; in test [21], 1.2 °C; in test [22], 0.5 °C. For the same molecule, the result in test [25], in test [2], in [3], in test [26], in [7] and in test [9] was Active. Moreover, the outcome in [28], in test [11], in [12], in test [13], in test [29] and in test [15] was Active. Besides, the outcome in test [16] was Active.
Regarding `NCCCNCCCNCCCn1cnc2c(=O)[nH]c(N)nc21`, the outcome in test [29] was inactive.

By ΔTm is commonly meant the shift of the melting midpoint relative to a reference.

(Values after ChEMBL document CHEMBL4406905, “The adduct formation between the thioguanine-polyamine ligands and DNA with the AP site under UVA irradiated and non-irradiated conditions” (Bioorg Med Chem, 2019).)
